Data set [1] concerns NHDF. The data set can be described thus: Induction of cell cycle arrest in human HDF cells assessed as accumulation of cells at Sub-2N phase at 3 micromol/L incubated for 72 hrs by propidium iodide staining based flow cytometry analysis (reference value: 0.7 %). In kind it is toxicity. The following applies: 3 µM, dose 3 µmol/L. The method, boiled down:
(§1)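 Cells seeded in six-well plates at densities that keep them in log growth (HDF 120,000, 60,000 or 30,000; H460 100,000, 50,000 or 25,000 per well for 24, 48 or 72 h). Treated with 1 or 3 μmol/L. Floating and adherent cells collected, ethanol-fixed, permeabilized with Triton X-100 and stained with propidium iodide. DNA content read by flow cytometry as % singlet cells.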

Another data set deals with MES-SA. Description: Antiproliferative activity against DX5 resistant human MES-SA cells assessed as inhibition of cell growth. The data set is classed as functional, cell-based. The method, boiled down: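 Cells grown 3 days in 96-well plates, seeded so vehicle controls stay in log growth (MES-SA/DX5 7,000, MES-SA 6,000, HDF 5,000 per well). Exposed to 3-fold dilutions, 30–0.00152 μmol/L, in medium with 5% FBS, 50 μg/mL gentamicin and 0.3% (v/v) DMSO. HDF medium was low-glucose DMEM; MES-SA lines used McCoy's 5A.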

The nature of data set [2]: Selectivity ratio of IC50 for cytotoxicity against human HDF cells to IC50 for antiproliferative activity against human HCT-116 cells. The data set is classed as toxicity, cell-based. The note with it: HDF cells versus HCT-116 cells.
For data set [3], the system named is NCI-H460. Description: Induction of cell cycle arrest in human NCI-H460 cells assessed as accumulation of cells at S phase at 1 micromol/L incubated for 48 hrs by propidium iodide staining based flow cytometry analysis (reference value: 18.5 %). The data set is classed as functional. The note with it: dose 1 µmol/L, at 1 µM. (In flow cytometry, cells or beads pass a laser one at a time.)

The subject of data set [4] is NCI-H460. The data set can be described thus: Induction of cell cycle arrest in human NCI-H460 cells assessed as accumulation of cells at S phase at 1 micromol/L incubated for 24 hrs by propidium iodide staining based flow cytometry analysis (reference value: 23.2 %). The data set is classed as functional. The note with it: dose 1 µmol/L, at 1 µM.
In data set [5] the test system is NHDF. Description: Induction of cell cycle arrest in human HDF cells assessed as accumulation of cells at Sub-2N phase at 3 micromol/L incubated for 24 hrs by propidium iodide staining based flow cytometry analysis (reference value: 0.2 %). The note with it: 3 µM, dose 3 µmol/L. In kind it is toxicity. The method, boiled down: as §1
Data set [6] relates to NCI-H460. Description: Induction of cell cycle arrest in human NCI-H460 cells assessed as accumulation of cells at G1 phase at 1 micromol/L incubated for 72 hrs by propidium iodide staining based flow cytometry analysis (reference value: 58.2 %). In kind it is functional. The following applies: dose 1 µmol/L, at 1 µM. The method, boiled down: as §1
Data set [7] can be described thus: Selectivity ratio of IC50 for cytotoxicity against human HDF cells to IC50 for antiproliferative activity against human BT-474 cells. In kind it is toxicity, cell-based. The note with it: HDF cells versus BT-474 cells, read-out: Ratio IC50.
Data set [8] relates to NCI-H460. Description: Induction of cell cycle arrest in human NCI-H460 cells assessed as accumulation of cells at Sub-2N phase at 3 micromol/L incubated for 72 hrs by propidium iodide staining based flow cytometry analysis (reference value: 2.1 %). The data set is classed as functional. The following applies: dose 3 µmol/L, at 3 µM.
In data set [9] the target is Serine/threonine-protein kinase PLK3 (Homo sapiens, UniProt Q9H4B4). The data set can be described thus: Inhibition of human PLK3 expressed in baculovirus infected in Trichoplusia ni cells using Biotin-Ahx-SFNDTLDFD as substrate in presence of ATP by TopCount scintillation proximity assay. Set-up: species or system Trichoplusia ni cell. The method, boiled down:
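Full-length PLK3 (5 nmol/L) from baculovirus-infected Trichoplusia ni cells in 25 mmol/L HEPES pH 7.2, 15 mmol/L MgCl2, 1 μmol/L ATP with [γ-33P]ATP, 1 μmol/L biotinylated peptide, BSA, DTT. Incubated 1–1.5 h at 22°C in the linear range. Stopped with EDTA plus streptavidin SPA beads, then counted or imaged. Signal above EDTA background taken as percent inhibition versus DMSO wells.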
(Scintillation proximity formats need no separation of bound from free tracer.)

Data set [10] concerns NHDF. The data set can be described thus: Induction of cell cycle arrest in human HDF cells assessed as accumulation of cells at S phase at 1 micromol/L incubated for 24 hrs by propidium iodide staining based flow cytometry analysis (reference value: 13.2 %). In kind it is toxicity. The note with it: 1 µM, dose 1 µmol/L. The method, boiled down:
as §1

In data set [11] the test system is NHDF. The data set can be described thus: Induction of cell cycle arrest in human HDF cells assessed as accumulation of cells at >4N phase at 1 micromol/L incubated for 24 hrs by propidium iodide staining based flow cytometry analysis (reference value: 2.4 %). The following applies: 1 µM, dose 1 µmol/L. The data set is classed as toxicity. The method, boiled down: as §1

The test system of data set [12] is NCI-H460. Description: Induction of cell cycle arrest in human NCI-H460 cells assessed as accumulation of cells at Sub-2N phase at 1 micromol/L incubated for 24 hrs by propidium iodide staining based flow cytometry analysis (reference value: 4.0 %). The data set is classed as functional. The following applies: dose 1 µmol/L, at 1 µM.
The nature of data set [13]: Selectivity ratio of IC50 for cytotoxicity against human HDF cells to IC50 for antiproliferative activity against human HN5 cells. In kind it is toxicity, cell-based. The following applies: HDF cells versus HN5 cells.
Data set [14] is described as follows: Cytotoxicity against human HDF cells assessed as outgrowth of cells at 3.3 micromol/L incubated for 72 hrs by methylene blue staining based analysis relative to control. The following applies: HDF cells (NHDF, human dermal fibroblasts), dose 3.3 µmol/L, read-out: Activity. The data set is classed as toxicity, cell-based. The method, boiled down:
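HDF seeded at 1,300 and H460 at 600 per well in 96-well plates. After 24 h, exposed to vehicle (0.3% DMSO) or compound at 0.37–30 μmol/L for 72 h. Wells were then washed with PBS and refed with drug-free medium containing gentamicin. Regrowth was followed by methylene blue staining at set time points over 13 days in total.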

Data set [15] relates to NCI-H460. Description: Induction of apoptosis in human NCI-H460 cells assessed as increase in caspase-3 activity at 5 micromol/L measured after 46 hrs using AcDEVD-[…] fluorogenic peptide as substrate by plate reader analysis. In kind it is functional, cell-based. The note with it: dose 5.0 µmol/L. The method, boiled down: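 H460 cells seeded at 320,000 per well in six-well plates and given 5 μmol/L for 7 to 72 h. Lysates made in Tris/phosphate buffer, pH 7.5, with Triton X-100. Cleavage of Ac-DEVD-[…] measured by fluorescence, excitation 380 nm, emission 420–460 nm.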

The nature of data set [16]: Selectivity ratio of IC50 for cytotoxicity against human HDF cells to IC50 for antiproliferative activity against human NCI-H460 cells. The data set is classed as toxicity, cell-based. The note with it: HDF cells versus NCI-H460 cells, read-out: Ratio IC50. The method, boiled down: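 HDF (5,000/well) and H460 (2,000/well) cells exposed 3 days to 3-fold dilutions (30–0.00152 μmol/L) in medium with 5% FBS, gentamicin and 0.3% DMSO (low-glucose DMEM for HDF, RPMI 1640 for H460); vehicle controls growing logarithmically. IC50 from each line gives the HDF/H460 ratio.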

For data set [17], the system named is NHDF. The data set can be described thus: Induction of cell cycle arrest in human HDF cells assessed as accumulation of cells at G1 phase at 3 micromol/L incubated for 24 hrs by propidium iodide staining based flow cytometry analysis (reference value: 57.0 %). In kind it is toxicity. The note with it: 3 µM, dose 3 µmol/L. The method, boiled down: as §1
Data set [18] concerns NHDF. The data set can be described thus: Induction of cell cycle arrest in human HDF cells assessed as accumulation of cells at G2-M phase at 3 micromol/L incubated for 48 hrs by propidium iodide staining based flow cytometry analysis (reference value: 14.3 %). The data set is classed as toxicity. The note with it: 3 µM, dose 3 µmol/L. The method, boiled down: as §1
Data set [19] has as its system NCI-H460. The data set can be described thus: Induction of cell cycle arrest in human NCI-H460 cells assessed as accumulation of cells at G2-M phase at 1 micromol/L incubated for 24 hrs by propidium iodide staining based flow cytometry analysis (reference value: 19.8 %). In kind it is functional. The note with it: dose 1 µmol/L, at 1 µM.
The subject of data set [20] is NCI-H460. The data set can be described thus: Induction of cell cycle arrest in human NCI-H460 cells assessed as accumulation of cells at >4N phase at 3 micromol/L incubated for 48 hrs by propidium iodide staining based flow cytometry analysis (reference value: 0.9 %). In kind it is functional. The following applies: dose 3 µmol/L, at 3 µM. The method, boiled down:
as §1

The nature of data set [21]: Inhibition of CDK2/cyclin A (unknown origin). Further details: species or system Homo sapiens.

Calls of active or inactive are those of the source. The rule behind the calls is not given here.

Serine/threonine-protein kinase PLK3, sequence (Q9H4B4 whole entry): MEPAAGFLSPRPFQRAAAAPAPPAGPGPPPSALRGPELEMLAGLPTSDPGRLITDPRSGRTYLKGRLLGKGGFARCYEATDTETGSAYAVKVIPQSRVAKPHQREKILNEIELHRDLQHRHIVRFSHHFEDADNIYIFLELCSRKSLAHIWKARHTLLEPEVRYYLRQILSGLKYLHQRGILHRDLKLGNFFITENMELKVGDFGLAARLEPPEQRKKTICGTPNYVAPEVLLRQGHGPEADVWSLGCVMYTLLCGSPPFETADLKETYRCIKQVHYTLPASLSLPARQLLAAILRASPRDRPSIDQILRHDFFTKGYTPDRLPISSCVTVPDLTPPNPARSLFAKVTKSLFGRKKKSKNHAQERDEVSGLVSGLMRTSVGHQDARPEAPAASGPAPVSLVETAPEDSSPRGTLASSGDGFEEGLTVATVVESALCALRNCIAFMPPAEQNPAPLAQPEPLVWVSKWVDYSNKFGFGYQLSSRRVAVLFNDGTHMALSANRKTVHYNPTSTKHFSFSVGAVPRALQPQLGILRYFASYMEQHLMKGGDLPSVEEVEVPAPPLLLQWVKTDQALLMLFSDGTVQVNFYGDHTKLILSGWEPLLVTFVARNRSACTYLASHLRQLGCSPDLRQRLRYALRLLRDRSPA

With `COc1cc2ncn(-c3cc(OCc4ccccc4C(F)(F)F)c(C(N)=O)s3)c2cc1OC` [GW843682X], the Activity in the data set with NHDF [1] is 9.1%; with NCI-H460 [3], 24.3%; with NCI-H460 [4], 18.2%; with NHDF [5] it was 0.2%; with NCI-H460 [6], 2.5%; in the data set on NCI-H460 [8] it was 30%. Besides, the Activity in the data set with NHDF [10] stood at 10.2%; in the data set on NHDF [11], 3.5%; with NCI-H460 [12], 11.6%; in the data set on NHDF [17], 21.1%; with NHDF [18], 61.2%; with NCI-H460 [19], 33%. Also, in the data set on NCI-H460 [20], the Activity stood at 35.9%. Further, the IC50 (commonly the concentration that gives 50% inhibition) with MES-SA stood at 210 nM; in [9] it was 9.1 nM; in [21] it was 7600 nM. Further, the selectivity ratio is 8.8 in data set [2], > 10 in data set [7], 9 in [13] and > 10 in [16]. Besides, the viability at 72 h, 3.3 µM in data set [14] was ~30%. Further, the result with NCI-H460 [15] was Active.

Source of the values: ChEMBL document CHEMBL5661972, “In vitro biological activity of a novel small-molecule inhibitor of polo-like kinase 1” (Mol Cancer Ther, 2007).
